From PubChem BioAssay
PDI turbidity = inhibitors of human PDI, primary screen, biochemical, turbidity, single point, plate reader | Protein disulfide-isomerase (Homo sapiens), P07237 | PDI insulin aggregation turbidity, A650, 90 min | inhibition, % at 10 µM | 0.052% of 350,000 active;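 active means mean inhibition across replicates of 30% or more, whatever share of single replicates reach that level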
HIV Env fusion = inhibitors of HIV-1 Env-driven cell-cell fusion, primary screen, HeLa-JRFL effector, CEM21 target cells, luciferase | inhibition, % at 12.3 µM | 1.1% of 360,000 active | AID 651610, 2012;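 active means mean replicate inhibition score of at least 50 and every replicate individually at or above 50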;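 further: 0% = plate neutral controls and 100% = maraviroc near 300 nM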
PvdQ acylase = P. aeruginosa PvdQ acylase inhibitors, primary screen, biochemical, fluorescence, plate reader and imaging, single point | purified PvdQ acylase | inhibition, % at 10 µM | 0.063% of 340,000 active | AID 488965, 2010; in the data active means inhibition above about 30%, passing the limit was not always enough;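 further: 0% = vehicle neutral wells and 100% = reference inhibitor wells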
ERp5 block = inhibitors of ERp5-driven insulin aggregation, primary screen, biochemical, turbidity, absorbance 650 nm, single point | 0.05% of 350,000 active | 90 min | Protein disulfide-isomerase A6 (Homo sapiens), Q15084 | inhibition, % at 9.99 µM;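 active means mean replicate inhibition above about 25%, with every replicate also reaching it, limit read from the data, passing the limit was not always enough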
Target sequence (Q15084 whole entry, looked up): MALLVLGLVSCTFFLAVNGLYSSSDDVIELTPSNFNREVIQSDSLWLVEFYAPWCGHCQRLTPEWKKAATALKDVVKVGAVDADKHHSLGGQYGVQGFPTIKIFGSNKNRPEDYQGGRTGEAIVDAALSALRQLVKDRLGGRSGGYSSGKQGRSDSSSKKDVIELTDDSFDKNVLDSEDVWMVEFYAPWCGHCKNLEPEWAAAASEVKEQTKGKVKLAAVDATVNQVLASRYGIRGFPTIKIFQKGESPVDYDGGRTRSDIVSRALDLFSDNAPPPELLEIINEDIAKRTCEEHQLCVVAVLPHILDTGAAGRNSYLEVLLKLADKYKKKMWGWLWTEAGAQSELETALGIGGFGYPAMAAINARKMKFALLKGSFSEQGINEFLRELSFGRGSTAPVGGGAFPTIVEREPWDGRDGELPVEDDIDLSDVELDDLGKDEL
FN deposition inh = inhibitors of fibronectin matrix deposition, primary screen, AH1F cells, Alexa488-fibronectin fluorescence, plate reader | AH1F fibroblasts, overnight | inhibition, % at 12.6 µM | 0.086% of 350,000 active | AID 743247, 2014;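 active means mean inhibition across replicates of 30% or more, regardless of how many single replicates reach that level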;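 further: positive control wells lacked labelled fibronectin entirely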
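Material: AH1F fibroblasts assembling fluorescent fibronectin matrix; amount: 10000 AH1F cells/well; medium: DMEM, 2% serum; reagent: Alexa488-fibronectin, 24 nM final in well; dosing: single compound dose, delivered by pin transfer; incubation: 1 h adhesion, overnight exposure; detection: fluorescence after three HBSS washes, excitation 485 nm, emission 525 nm; measure: fibronectin deposition inhibition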
Ecoli rRNA inh = reduced GFP signal of wild-type E. coli, primary screen, bacterial rRNA inhibitor project, GFP/RFP fluorescence, OD600, single point; GFP signal change (wild-type ribosome), % (test concentration not listed); 1.6% of 350,000 active; AID 720706, 2013; E. coli WT GFP vs humanized-ribosome RFP mutants, 24 h; hits give low values; DMSO median 0, no signal -100;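 active means significant combined selectivity score with lowered wild-type GFP, culture density cut under 30%, mutant RFP and density less affected; inactive means any of these conditions unmet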
* marks the source's active call; other numbers are inactive results; ? = inconclusive; . = no result given; [ ] = dose if it differs, or a comment. In the library only some 2.2% were active in any assay of this set; here they are far more common.

SMILES | PDI turbidity | HIV Env fusion | PvdQ acylase | ERp5 block | FN deposition inh | Ecoli rRNA inh
COc1ccccc1CNC(=O)COC(=O)CSc1ccc(C)c(C)c1 | -3 | 68* | -7 | 2 | -2 | -6
C[C@@H]1CN([C@@H](C)CO)C(=O)c2cccc(NS(=O)(=O)c3ccc(F)cc3)c2O[C@@H]1CN(C)Cc1ccc(C(F)(F)F)cc1 | . | 58*[16.7 µM] | . | 4 | . | -3
COC(=O)[C@@H](Cc1c[nH]c2ccccc12)NCc1ccc(B(O)O)cc1 | 11 | 11 | -13 | -7 | -10 | -12
Fc1ccc(-c2csc(-c3ccccn3)n2)cc1F | -1 | -25 | 33* | 3 | -3 | 5
CSc1nc(-c2ccc(Cl)cc2)c(C#N)c(=O)[nH]1 | -4 | 59* | -15 | -5 | -17 | -20
COc1ccc(NC(=O)c2ccc(COc3ccccc3)o2)c(OC)c1 | 5 | -4 | -12 | -2 | -3 | -24
Cc1ccc([C@H]2C(C(=O)O)=CC[C@@H](c3cccs3)N2S(=O)(=O)c2ccc(C)cc2)cc1 | 3 | 0 | 3 | 9 | 4 | -40
O=[N+]([O-])c1ccc(N2CCCCC2)nc1 | -3 | -31 | 39* | 1 | -3 | 14
Cc1ccc(NC(=O)Cn2c(=O)n(Cc3ccco3)c(=O)c3ccccc32)c(C)c1 | 11 | -46 | 1 | . | -6 | .
CCOC(=O)N1CCN(CCC(=O)Nc2ccc(Br)c(C)c2)CC1 | 4 | -5 | -4 | 1 | 13 | -23*
C=C1[C@@H](O)[C@H](Cc2ccccc2)N(Cc2ccccc2Br)S1(=O)=O | 5 | 6 | 8 | 7 | 4 | -23*
COCC#Cc1cnc2c(c1)C(=O)N([C@@H](C)CO)C[C@@H](C)[C@H](CN(C)S(C)(=O)=O)O2 | . | . | . | 1 | -4 | 7
CCC(=O)N1CCC2(CC1)CN(C(=O)Nc1ccccc1F)[C@H](CO)c1[nH]c3cc(OC)ccc3c12 | . | . | . | . | . | -5
C[C@@H]1CN([C@H](C)CO)C(=O)c2cccc(NS(=O)(=O)c3cccs3)c2O[C@@H]1CN(C)S(=O)(=O)c1ccc(F)cc1 | . | -8[16.7 µM] | . | 7 | . | 3
C=CCn1c(SCc2csc(-c3ccc(Cl)cc3)n2)nnc1-c1ccccc1OC | 10 | 56* | -13 | 3 | -3 | -51
O=C(CCn1c(=O)c2sccc2n(CC(=O)NCc2ccco2)c1=O)NCc1ccccc1 | 0 | -32 | -9 | . | 4 | .
O=C1O[C@H](c2ccccc2)[C@H](c2ccccc2)N2[C@H]1[C@@H](C(=O)N1CCCCCCC1)[C@]1(C(=O)Nc3ccccc31)[C@H]2c1ccccc1OCCO | . | 59*[16.7 µM] | . | -4 | . | .
CCN(CC)S(=O)(=O)c1ccc(OC(C)C)c(NC(=O)c2c3c(nc4ccccc24)CCN(Cc2ccccc2)C3)c1 | -3 | 59* | 2 | 2 | -1 | -5
Cc1nc(N2C(=O)C(=O)/C(=C(/O)c3ccccc3)C2c2ccco2)sc1C (stereo unspecified) | -1 | . | -2 | . | . | .
O=C(c1ccccc1)c1ccc(OCCCN2CCCC2)cc1 | -7 | . | 4 | 12 | 7 | 0
O=C(Nc1cccc(OC(F)(F)F)c1)C1Cc2c(-c3ccccc3Oc3ccccc3)ccnc2O1 (stereo unspecified) | 3 | 59* | . | 5 | . | 6
COc1ccc(CN(C)C[C@@H]2Oc3c(NS(=O)(=O)c4ccc(OC)cc4)cccc3C(=O)N([C@H](C)CO)C[C@H]2C)cc1 | . | -13[16.7 µM] | . | -3 | . | 0
CC(=O)N1[C@H](CO)[C@H](c2ccc(C3=CCCC3)cc2)[C@H]1CNC(=O)CN(C)C | . | . | . | . | -7 | 0
Cc1ncccc1C(=O)N1CCCC(C(=O)c2ccc3c4c(cccc24)CC3)C1 (stereo unspecified) | 12 | 90* | -6 | 1 | 0 | .
O=C(Nc1ccc(OCC(=O)N2CCOCC2)cc1)c1cncc(Br)c1 | 1 | 57* | -4 | 0 | 6 | 10
COCCNC(=O)c1cc(S(=O)(=O)N(C)C2CCCCC2)ccc1Cl | 4 | 57* | . | 4 | 14 | 2
Cc1ccccc1Nc1nc(N)nc(COC(=O)c2cccc(S(=O)(=O)N(C)C)c2)n1 | -3 | -10 | -12 | ? | 0 | -17*
